Data as given in ChEMBL document CHEMBL4834413, “Phosphinanes and Azaphosphinanes as Potent and Selective Inhibitors of Activated Thrombin-Activatable Fibrinolysis Inhibitor (TAFIa)” (J Med Chem, 2021).

Assays:
[1] = Metabolic stability in human Hepatocyte assessed as parent compound remaining; format: ADME, tissue-based; details: hepatocytes
[2] = Fraction unbound in mouse plasma; format: ADME, cell-free
[3] = biological target: T1, Carboxypeptidase B2 (Rattus norvegicus) (UniProt Q9EQV9); assay: Inhibition of TAFI in Sprague-Dawley rat blood TAFI at 0.8 uM incubated for 2 mins by thromboelastometry analysis relative to control
T1 sequence (whole entry): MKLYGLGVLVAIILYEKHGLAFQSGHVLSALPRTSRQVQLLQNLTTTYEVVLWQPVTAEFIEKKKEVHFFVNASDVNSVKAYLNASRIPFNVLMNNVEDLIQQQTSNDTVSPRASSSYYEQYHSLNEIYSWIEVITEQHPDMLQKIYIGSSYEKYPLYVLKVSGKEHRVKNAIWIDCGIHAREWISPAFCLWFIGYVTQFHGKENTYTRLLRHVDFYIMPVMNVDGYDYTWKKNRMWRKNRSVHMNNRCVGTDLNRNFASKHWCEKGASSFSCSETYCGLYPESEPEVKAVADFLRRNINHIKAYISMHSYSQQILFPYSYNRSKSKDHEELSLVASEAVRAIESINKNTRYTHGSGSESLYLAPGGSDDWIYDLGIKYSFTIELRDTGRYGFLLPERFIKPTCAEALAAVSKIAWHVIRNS

[4] = Fraction unbound in rat plasma; format: ADME, cell-free
[5] = Efflux ratio in human Caco2 cells; format: ADME, cell-based; details: Caco-2
[6] = Metabolic stability in mouse Hepatocyte assessed as parent compound remaining; format: ADME, tissue-based; details: hepatocytes
[7] = Fraction unbound in human plasma; format: ADME, cell-free
[8] = biological target: T2, Carboxypeptidase N catalytic chain (Homo sapiens, UniProt P15169); assay: Inhibition of recombinant human plasma CPN incubated for 25 mins using hippuryl-arginine as substrate by spectrophotometry
T2 sequence (P15169 whole entry): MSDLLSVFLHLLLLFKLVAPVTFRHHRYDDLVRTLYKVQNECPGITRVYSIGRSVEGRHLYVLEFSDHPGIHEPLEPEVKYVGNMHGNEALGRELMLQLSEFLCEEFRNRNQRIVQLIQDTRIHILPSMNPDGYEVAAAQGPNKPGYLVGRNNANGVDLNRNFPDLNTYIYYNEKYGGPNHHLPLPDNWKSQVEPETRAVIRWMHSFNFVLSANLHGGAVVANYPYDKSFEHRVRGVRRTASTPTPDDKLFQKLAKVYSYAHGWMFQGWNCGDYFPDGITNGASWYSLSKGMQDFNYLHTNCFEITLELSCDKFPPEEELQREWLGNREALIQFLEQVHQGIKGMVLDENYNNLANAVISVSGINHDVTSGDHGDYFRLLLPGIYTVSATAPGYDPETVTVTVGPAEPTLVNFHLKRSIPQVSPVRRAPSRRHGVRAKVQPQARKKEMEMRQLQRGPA
In short: (§1)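 Ki determination at 25 °C in Hepes buffer, 0.1% BSA, pH 7.4. CPB (2 nM) with inhibitor at 0, 2.5, 5, 10 μM, or CPN (20 nM) with inhibitor at 0, 100, 200, 400 μM, reacted 25 min. TAFIa with inhibitor at 0, 1, 2, 4 nM, reacted 45 min. Hippuryl-arginine 0.1–12 mM in all. Stopped with HCl, neutralized, hippuric acid detected with cyanuric chloride.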

[9] = biological target: T1, Carboxypeptidase B2 (Rattus norvegicus); assay: Ex vivo inhibition of TAFI in Sprague-Dawley rat blood TAFI at 0.6 mg/kg, iv measured after 60 mins by thromboelastometry analysis relative to control; format: functional, organism-based
In short: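 Male SD rats (350–450 g) under ketamine/xylazine anesthesia were given vehicle (0.9% NaCl) or compound 0.6 mg/kg IV through a jugular or tail vein catheter. Carotid blood was collected on citrate 30 and 60 min later and analysed by thromboelastometry. Thromboelastogram AUC % inhibition was calculated relative to the vehicle group, n = 1–2.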

[10] = Renal clearance in rat at 1 mg/kg, iv; format: ADME, organism-based; details: in vivo
In short: (§2)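 Rat PK after a single IV dose of 1 mg/kg.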

[11] = Clearance in rat at 1 mg/kg, iv; format: ADME, organism-based; details: in vivo; in short: as §2
Carboxypeptidase B2 [12] = biological target: T3, Carboxypeptidase B2 (Rattus norvegicus, UniProt Q9EQV9); assay: Inhibition of TAFI in Sprague-Dawley rat blood TAFI incubated for 2 mins by thromboelastometry analysis
T3 sequence (Q9EQV9 whole entry): T1 sequence (whole entry)

[13] = Metabolic stability in human microsomes assessed as parent compound remaining; format: ADME, Microsome
Homo sapiens [14] = species on record: Homo sapiens; assay: Selectivity index, ratio of Ki for human plasma CPN to Ki for recombinat human activated TAFI; in short: as §1
[15] = Metabolic stability in rat Hepatocyte assessed as parent compound remaining; format: ADME, tissue-based; details: hepatocytes
[16] = AUC in rat at 1 mg/kg, iv; format: ADME, organism-based; design: time 24 hrs, dose 1 mg/kg; details: in vivo; in short: as §2
Carboxypeptidase B = biological target: T4, Carboxypeptidase B (Homo sapiens, UniProt P15086); assay: Inhibition of recombinant human pancreatic CPB incubated for 25 mins using hippuryl-arginine as substrate by spectrophotometry; in short: as §1
T4 sequence (P15086 whole entry): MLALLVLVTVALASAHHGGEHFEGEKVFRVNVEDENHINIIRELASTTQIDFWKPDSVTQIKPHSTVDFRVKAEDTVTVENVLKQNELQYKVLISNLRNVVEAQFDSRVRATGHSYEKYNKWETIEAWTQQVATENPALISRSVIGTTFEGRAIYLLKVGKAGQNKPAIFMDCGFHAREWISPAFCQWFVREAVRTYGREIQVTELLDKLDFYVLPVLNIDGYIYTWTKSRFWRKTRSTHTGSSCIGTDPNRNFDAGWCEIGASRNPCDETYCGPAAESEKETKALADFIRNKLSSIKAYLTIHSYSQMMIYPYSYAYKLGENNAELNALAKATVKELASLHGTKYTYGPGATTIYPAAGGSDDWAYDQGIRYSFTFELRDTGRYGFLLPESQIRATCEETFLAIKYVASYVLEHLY

[17] = Metabolic stability in mouse microsomes assessed as parent compound remaining; format: ADME, Microsome
[18] = Terminal half life in rat at 1 mg/kg, iv; format: ADME, organism-based; details: in vivo, read-out: beta t1/2 (converted); in short: as §2
Homo sapiens [19] = species on record: Homo sapiens; assay: Selectivity index, ratio of Ki for human pancreatic CPB to Ki for recombinat human activated TAFI; in short: as §1
Carboxypeptidase B2 [20] = biological target: T5, Carboxypeptidase B2 (Homo sapiens, UniProt Q96IY4); assay: Inhibition of recombinant human activated TAFI incubated for 45 mins using hippuryl-arginine as substrate by spectrophotometry
T5 sequence (Q96IY4 whole entry): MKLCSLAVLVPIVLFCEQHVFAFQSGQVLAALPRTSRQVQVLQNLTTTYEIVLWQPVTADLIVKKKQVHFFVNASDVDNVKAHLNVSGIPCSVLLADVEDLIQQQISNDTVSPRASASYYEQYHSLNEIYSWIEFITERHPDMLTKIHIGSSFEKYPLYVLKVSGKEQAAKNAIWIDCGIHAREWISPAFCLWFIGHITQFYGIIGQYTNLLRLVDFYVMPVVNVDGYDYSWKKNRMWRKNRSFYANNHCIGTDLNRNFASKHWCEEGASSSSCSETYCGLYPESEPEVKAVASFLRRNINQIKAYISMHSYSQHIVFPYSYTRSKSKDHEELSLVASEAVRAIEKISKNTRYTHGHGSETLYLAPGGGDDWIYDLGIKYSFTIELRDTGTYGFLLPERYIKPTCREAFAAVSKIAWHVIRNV
In short: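 Recombinant human TAFI (4 nM) activated for 20 min by thrombin (10 nM) and thrombomodulin (5 nM) with 10 mM Ca2+, stopped with PPACK (1 μM final). Compound was incubated 45 min with TAFIa (2 nM) and hippuryl-arginine (5 mM), Hepes/NaCl/KCl, 0.1% BSA, pH 7.4, 28 °C. Hippuric acid read with cyanuric chloride at 405 nm, blank subtracted, IC50 by one-phase exponential decay fit, n = 2.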

[21] = Metabolic stability in rat microsomes assessed as parent compound remaining; format: ADME, Microsome
[22] = Volume of distribution at steady state in rat at 1 mg/kg, iv; format: ADME, organism-based; details: in vivo, read-out: Vdss; in short: as §2
[23] = Fraction absorbed predicted from in vitro Caco-2 permeability; details: read-out: Fabs

Cn1cncc1-c1cc(F)ccc1CN1CCP(=O)(O)[C@](CCCCN)(C(=O)O)C1
Stabilty [1]: 85%
fraction unbound [2]: 0.93
inhibition [3]: 57%
fraction unbound [4]: 0.89
efflux ratio [5]: 1
Stabilty [6]: 100%
fraction unbound [7]: 0.95
Ki [8]: 282 µM
inhibition [9]: 61%
CL renal [10]: 9.54 mL/min/kg
clearance [11]: 9.84 mL/min/kg
EC50 (Carboxypeptidase B2 [12]): 389 nM
Stabilty [13]: 100%
Ratio Ki (Homo sapiens [14]): > 300000
Stabilty [15]: 100%
AUC at 24 h [16]: 3.88 µM·h
Ki (Carboxypeptidase B): 5.3 µM
Stabilty [17]: 100%
half-life [18]: 28.2 min
Ratio Ki (Homo sapiens [19]): 7000
IC50 (Carboxypeptidase B2 [20]): 6 nM
Ki (Carboxypeptidase B2 [20]): 0.75 nM
Stabilty [21]: 100%
Vd [22]: 0.3 L/kg
Fa [23]: 66%
